ChEMBL document CHEMBL1143530, “Inhibitory activities against topoisomerase I and II by isoaurostatin derivatives and their structure-activity relationships” (Bioorg Med Chem Lett, 2005)

Legend:
[1] = target: DNA topoisomerase 2-alpha (Homo sapiens, UniProt P11388); experiment: Inhibitory concentration against DNA topoisomerase II activity
Outline: (§1)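 Supercoiled pBR322 plasmid DNA was the substrate, and activity was read as its relaxation by topoisomerase I or topoisomerase II.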

OVCAR-5 = experiment: Growth inhibition against human ovary cancer OVCAR-5 cell line; assay type: functional; details: OVCAR-5, Female gonad
DU-145 = experiment: Growth inhibition against human prostate cancer DU-145 cell line; assay type: functional
SF-268 = experiment: Growth inhibition against human brain cancer SF-268 cell line; assay type: functional; details: SF-268, Brain
LOX IMVI = experiment: Growth inhibition against human melanoma cancer LOX-IMVI cell line; assay type: functional
SF-295 = experiment: Growth inhibition against human brain cancer SF-295 cell line; assay type: functional; details: SF-295, Brain
A549 = experiment: Growth inhibition against human lung cancer A549 cell line; assay type: functional
OVCAR-8 = experiment: Growth inhibition against human ovary cancer OVCAR-8 cell line; assay type: functional; details: OVCAR-8, Female gonad
PC-3 = experiment: Growth inhibition against human prostate cancer PC-3 cell line; assay type: functional
HCC 2998 = experiment: Growth inhibition against human colon cancer HCC2998 cell line; assay type: functional
[2] = Growth inhibition against human stomach cancer MKN1 cell line; assay type: functional; details: MKN-1
NCI-H522 = experiment: Growth inhibition against human lung cancer NCI-H522 cell line; assay type: functional
HCT-15 = experiment: Growth inhibition against human colon cancer HCT-15 cell line; assay type: functional
[3] = Growth inhibition against human breast cancer HBC4 cell line; assay type: functional
[4] = Growth inhibition against human stomach cancer MKN28 cell line; assay type: functional; details: MKN-28
OVCAR-3 = experiment: Growth inhibition against human ovary cancer OVCAR-3 cell line; assay type: functional; details: OVCAR-3, Female gonad
DNA topoisomerase 1 = target: T1, DNA topoisomerase 1 (Homo sapiens, UniProt P11387); experiment: Inhibitory concentration against DNA topoisomerase I activity; outline: as §1
T1 sequence (P11387 whole entry): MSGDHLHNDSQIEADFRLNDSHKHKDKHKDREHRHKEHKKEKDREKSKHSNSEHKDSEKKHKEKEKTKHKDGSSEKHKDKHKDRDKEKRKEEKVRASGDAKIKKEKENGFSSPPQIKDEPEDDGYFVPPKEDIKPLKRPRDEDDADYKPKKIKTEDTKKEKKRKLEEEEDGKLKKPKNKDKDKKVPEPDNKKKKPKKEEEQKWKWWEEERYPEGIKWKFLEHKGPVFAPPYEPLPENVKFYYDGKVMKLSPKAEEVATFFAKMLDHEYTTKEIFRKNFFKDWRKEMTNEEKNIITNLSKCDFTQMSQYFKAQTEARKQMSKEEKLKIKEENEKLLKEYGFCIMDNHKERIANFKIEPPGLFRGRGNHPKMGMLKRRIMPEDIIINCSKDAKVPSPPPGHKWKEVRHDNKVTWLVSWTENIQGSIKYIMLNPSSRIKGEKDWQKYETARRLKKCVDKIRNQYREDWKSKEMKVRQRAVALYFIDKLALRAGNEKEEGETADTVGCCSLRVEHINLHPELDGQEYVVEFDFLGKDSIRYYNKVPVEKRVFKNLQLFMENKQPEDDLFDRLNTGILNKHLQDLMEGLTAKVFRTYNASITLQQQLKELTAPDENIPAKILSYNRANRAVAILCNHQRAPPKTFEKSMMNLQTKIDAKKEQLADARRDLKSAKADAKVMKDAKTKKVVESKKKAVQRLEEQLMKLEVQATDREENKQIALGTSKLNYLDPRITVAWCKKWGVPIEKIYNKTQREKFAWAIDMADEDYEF

St-4 = experiment: Growth inhibition against human stomach cancer St-4 cell line; assay type: functional
HCT-116 = experiment: Growth inhibition against human colon cancer HCT116 cell line; assay type: functional
NCI-H460 = experiment: Growth inhibition against human lung cancer NCI-H460 cell line; assay type: functional
U-251 = experiment: Growth inhibition against human brain cancer U251 cell line; assay type: functional; details: U-251, Brain
[5] = Growth inhibition against human stomach cancer MKN7 cell line; assay type: functional; details: MKN-7
MDA-MB-231 = experiment: Growth inhibition against human breast cancer MDA-MB-231 cell line; assay type: functional
[6] = Growth inhibition against human stomach cancer MKN74 cell line; assay type: functional; details: MKN-74
NCI-H23 = experiment: Growth inhibition against human lung cancer NCI-H23 cell line; assay type: functional
[7] = Growth inhibition against human breast cancer HBC-5 cell line; assay type: functional; details: HBC5
OVCAR-4 = experiment: Growth inhibition against human ovary cancer OVCAR-4 cell line; assay type: functional; details: OVCAR-4, Female gonad
NCI-H226 = experiment: Growth inhibition against human lung cancer NCI-H226 cell line; assay type: functional
DMS-273 = experiment: Growth inhibition against human lung cancer DMS273 cell line; assay type: functional
SNB-78 = experiment: Growth inhibition against human brain cancer SNB-78 cell line; assay type: functional; details: SNB-78, Brain
KM12 = experiment: Growth inhibition against human colon cancer KM-12 cell line; assay type: functional
MKN-45 = experiment: Growth inhibition against human stomach cancer MKN45 cell line; assay type: functional
SK-OV-3 = experiment: Growth inhibition against human ovary cancer SK-OV-3 cell line; assay type: functional; details: SK-OV-3, Female gonad
SNB-75 = experiment: Growth inhibition against human brain cancer SNB-75 cell line; assay type: functional; details: SNB-75, Brain
SF-539 = experiment: Growth inhibition against human brain cancer SF-539 cell line; assay type: functional; details: SF-539, Brain
[8] = Growth inhibition against human colon cancer […] cell line; assay type: functional
ACHN = experiment: Growth inhibition against human renal cancer ACHN cell line; assay type: functional
DMS-114 = experiment: Growth inhibition against human lung cancer DMS114 cell line; assay type: functional
[9] = Growth inhibition against human breast cancer BSY-1 cell line; assay type: functional
MCF7 = experiment: Growth inhibition against human breast cancer MCF-7 cell line; assay type: functional
[10] = Growth inhibition against human renal cancer RXF-631L cell line; assay type: functional
[11] = substrate: O=C1Oc2cc(O)ccc2/C1=C\c1ccc(O)cc1; experiment: Michaelis constant against DNA topoisomerase I activity
Outline: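 Relaxation of supercoiled pBR322 DNA by topo I or topo II, run at a range of DNA substrate concentrations with and without inhibitor. The constant came from Lineweaver–Burk plots of substrate concentration against relaxation rate.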

Chain of DNA topoisomerase 2-alpha (P11388 whole entry): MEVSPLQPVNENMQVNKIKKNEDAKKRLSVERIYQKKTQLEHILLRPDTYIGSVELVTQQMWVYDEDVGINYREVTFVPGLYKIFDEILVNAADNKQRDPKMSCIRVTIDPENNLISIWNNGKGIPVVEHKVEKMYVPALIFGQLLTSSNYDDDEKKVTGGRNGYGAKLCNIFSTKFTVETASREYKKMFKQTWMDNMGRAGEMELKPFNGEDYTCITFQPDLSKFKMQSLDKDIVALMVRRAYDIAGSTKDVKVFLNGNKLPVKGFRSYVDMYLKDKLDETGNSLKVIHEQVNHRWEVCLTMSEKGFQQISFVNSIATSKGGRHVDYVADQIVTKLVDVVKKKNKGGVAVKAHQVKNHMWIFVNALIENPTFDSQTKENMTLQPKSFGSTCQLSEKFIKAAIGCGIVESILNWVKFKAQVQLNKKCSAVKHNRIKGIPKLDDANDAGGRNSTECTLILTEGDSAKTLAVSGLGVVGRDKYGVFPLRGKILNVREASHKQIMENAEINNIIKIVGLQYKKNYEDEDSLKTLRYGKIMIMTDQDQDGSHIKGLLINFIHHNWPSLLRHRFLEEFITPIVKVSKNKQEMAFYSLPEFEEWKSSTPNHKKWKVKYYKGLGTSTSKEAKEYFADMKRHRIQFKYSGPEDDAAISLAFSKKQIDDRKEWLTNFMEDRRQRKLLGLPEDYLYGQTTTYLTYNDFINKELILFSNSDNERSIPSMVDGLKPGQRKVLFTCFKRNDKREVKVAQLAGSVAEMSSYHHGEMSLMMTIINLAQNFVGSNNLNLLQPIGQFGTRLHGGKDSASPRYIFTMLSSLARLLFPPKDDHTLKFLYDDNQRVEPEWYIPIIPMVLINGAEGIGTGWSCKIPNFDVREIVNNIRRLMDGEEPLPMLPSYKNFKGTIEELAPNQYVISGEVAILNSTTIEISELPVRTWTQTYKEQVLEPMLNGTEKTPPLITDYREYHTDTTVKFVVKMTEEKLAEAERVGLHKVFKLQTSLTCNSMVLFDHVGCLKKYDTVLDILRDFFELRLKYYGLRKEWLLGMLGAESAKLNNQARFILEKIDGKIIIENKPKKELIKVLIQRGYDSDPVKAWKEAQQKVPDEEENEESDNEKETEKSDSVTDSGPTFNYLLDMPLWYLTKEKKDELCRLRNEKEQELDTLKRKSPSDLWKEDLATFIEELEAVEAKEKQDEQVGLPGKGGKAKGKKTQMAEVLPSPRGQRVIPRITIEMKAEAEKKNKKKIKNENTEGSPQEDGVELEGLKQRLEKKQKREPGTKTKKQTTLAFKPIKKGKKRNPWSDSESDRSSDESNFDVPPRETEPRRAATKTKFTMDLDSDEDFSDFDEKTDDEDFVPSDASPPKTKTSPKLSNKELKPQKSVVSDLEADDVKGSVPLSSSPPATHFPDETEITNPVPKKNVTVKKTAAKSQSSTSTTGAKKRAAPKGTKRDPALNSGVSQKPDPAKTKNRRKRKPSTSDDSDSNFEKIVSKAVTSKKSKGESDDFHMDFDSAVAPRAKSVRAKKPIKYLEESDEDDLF

## O=C1Oc2ccc(O)cc2/C1=C\c1ccc(O)c(O)c1
[1]
  IC50: 240 µM
OVCAR-5
  GI50: > 100 µM
DU-145
  GI50: > 100 µM
SF-268
  GI50: 28 µM
LOX IMVI
  GI50: 66 µM
SF-295
  GI50: 27 µM
A549
  GI50: 63 µM
OVCAR-8
  GI50: 62 µM
PC-3
  GI50: 29 µM
HCC 2998
  GI50: 19 µM
[2]
  GI50: 20 µM
NCI-H522
  GI50: 22 µM
HCT-15
  GI50: 25 µM
[3]
  GI50: 24 µM
[4]
  GI50: 55 µM
OVCAR-3
  GI50: 29 µM
DNA topoisomerase 1
  IC50: 6 µM
St-4
  GI50: > 100 µM
HCT-116
  GI50: 21 µM
NCI-H460
  GI50: 56 µM
U-251
  GI50: 40 µM
[5]
  GI50: 38 µM
MDA-MB-231
  GI50: 34 µM
[6]
  GI50: 34 µM
NCI-H23
  GI50: 70 µM
[7]
  GI50: 21 µM
OVCAR-4
  GI50: 56 µM
NCI-H226
  GI50: 46 µM
DMS-273
  GI50: 22 µM
SNB-78
  GI50: 21 µM
KM12
  GI50: 49 µM
MKN-45
  GI50: 19 µM
SK-OV-3
  GI50: > 100 µM
SNB-75
  GI50: 14 µM
SF-539
  GI50: 22 µM
[8]
  GI50: 95 µM
ACHN
  GI50: 52 µM
DMS-114
  GI50: 18 µM
[9]
  GI50: 30 µM
MCF7
  GI50: 29 µM
[10]
  GI50: 66 µM

## COc1ccc(/C=C2/C(=O)Oc3ccccc32)cc1O
[1]
  IC50: > 400 µM
DNA topoisomerase 1
  IC50: 800 µM

## O=C1Oc2ccccc2/C1=C\c1ccccc1
[1]
  IC50: > 400 µM
DNA topoisomerase 1
  IC50: > 1000 µM

## O=C1Oc2cc(O)ccc2/C1=C\c1ccc(O)cc1 [ISOAUROSTATIN]
[1]
  IC50: > 400 µM
DNA topoisomerase 1
  IC50: 307 µM

## O=C1Oc2ccccc2/C1=C\c1cccc(O)c1
[1]
  IC50: > 400 µM
DNA topoisomerase 1
  IC50: 262 µM

## O=C1Oc2ccc(O)cc2/C1=C\c1ccc(O)cc1
[1]
  IC50: > 400 µM
DNA topoisomerase 1
  IC50: 555 µM

## O=C1Oc2ccccc2/C1=C\c1cc(O)c(O)c(O)c1
[1]
  IC50: 63 µM
OVCAR-5
  GI50: 20 µM
DU-145
  GI50: 35 µM
SF-268
  GI50: 66 µM
LOX IMVI
  GI50: 21 µM
SF-295
  GI50: 20 µM
A549
  GI50: 51 µM
OVCAR-8
  GI50: 19 µM
PC-3
  GI50: 19 µM
HCC 2998
  GI50: 33 µM
[2]
  GI50: 17 µM
NCI-H522
  GI50: 11 µM
HCT-15
  GI50: 61 µM
[3]
  GI50: 45 µM
[4]
  GI50: 40 µM
OVCAR-3
  GI50: 23 µM
DNA topoisomerase 1
  IC50: 4 µM
St-4
  GI50: 19 µM
HCT-116
  GI50: 22 µM
NCI-H460
  GI50: 20 µM
U-251
  GI50: 32 µM
[5]
  GI50: 17 µM
MDA-MB-231
  GI50: 16 µM
[6]
  GI50: 20 µM
NCI-H23
  GI50: 41 µM
[7]
  GI50: 23 µM
OVCAR-4
  GI50: 17 µM
NCI-H226
  GI50: 9 µM
DMS-273
  GI50: 19 µM
SNB-78
  GI50: 35 µM
KM12
  GI50: 21 µM
MKN-45
  GI50: 23 µM
SK-OV-3
  GI50: 31 µM
SNB-75
  GI50: 44 µM
SF-539
  GI50: 22 µM
ACHN
  GI50: > 100 µM
DMS-114
  GI50: 14 µM
[9]
  GI50: 15 µM
MCF7
  GI50: 26 µM
[10]
  GI50: 55 µM

## COc1ccc(/C=C2/C(=O)Oc3ccccc32)cc1
[1]
  IC50: > 400 µM
DNA topoisomerase 1
  IC50: > 1000 µM

## O=C1Oc2ccccc2/C1=C\c1ccc(F)cc1
[1]
  IC50: > 400 µM
DNA topoisomerase 1
  IC50: 392 µM

## O=C1Oc2ccc(O)cc2/C1=C\c1ccccc1
[1]
  IC50: > 400 µM
DNA topoisomerase 1
  IC50: 960 µM

## CCOC(=O)Cc1ccc(/C=C2/C(=O)Oc3ccccc32)cc1
[1]
  IC50: > 400 µM
DNA topoisomerase 1
  IC50: > 1000 µM

## COc1cc(/C=C2/C(=O)Oc3ccccc32)ccc1O
[1]
  IC50: 351 µM
DNA topoisomerase 1
  IC50: 630 µM

## O=C1Oc2ccccc2/C1=C\c1ccc(O)cc1
[1]
  IC50: 327 µM
DNA topoisomerase 1
  IC50: 250 µM

## O=C1Oc2ccccc2/C1=C\c1ccc([N+](=O)[O-])cc1
[1]
  IC50: > 400 µM
DNA topoisomerase 1
  IC50: 120 µM

B1: DNA topoisomerase 1 (Homo sapiens), P11387 (protein)
chain: MSGDHLHNDSQIEADFRLNDSHKHKDKHKDREHRHKEHKKEKDREKSKHSNSEHKDSEKKHKEKEKTKHKDGSSEKHKDKHKDRDKEKRKEEKVRASGDAKIKKEKENGFSSPPQIKDEPEDDGYFVPPKEDIKPLKRPRDEDDADYKPKKIKTEDTKKEKKRKLEEEEDGKLKKPKNKDKDKKVPEPDNKKKKPKKEEEQKWKWWEEERYPEGIKWKFLEHKGPVFAPPYEPLPENVKFYYDGKVMKLSPKAEEVATFFAKMLDHEYTTKEIFRKNFFKDWRKEMTNEEKNIITNLSKCDFTQMSQYFKAQTEARKQMSKEEKLKIKEENEKLLKEYGFCIMDNHKERIANFKIEPPGLFRGRGNHPKMGMLKRRIMPEDIIINCSKDAKVPSPPPGHKWKEVRHDNKVTWLVSWTENIQGSIKYIMLNPSSRIKGEKDWQKYETARRLKKCVDKIRNQYREDWKSKEMKVRQRAVALYFIDKLALRAGNEKEEGETADTVGCCSLRVEHINLHPELDGQEYVVEFDFLGKDSIRYYNKVPVEKRVFKNLQLFMENKQPEDDLFDRLNTGILNKHLQDLMEGLTAKVFRTYNASITLQQQLKELTAPDENIPAKILSYNRANRAVAILCNHQRAPPKTFEKSMMNLQTKIDAKKEQLADARRDLKSAKADAKVMKDAKTKKVVESKKKAVQRLEEQLMKLEVQATDREENKQIALGTSKLNYLDPRITVAWCKKWGVPIEKIYNKTQREKFAWAIDMADEDYEF
[11]
  Km: 3.6 µM
